Consider one compound from PMC3073091 (Chromatographia, 2011).

The target of one data set is human H3 receptor. As to conditions: read-out: hKi; human H3 receptor stably expressed in CHO-K1 cells; preliminary pharmacological studies; cited from earlier work.
Data set [1] in a line: stability of DL76 in rat serum QC samples under storage and process conditions. The note with it: bench top, post preparative, freeze/thaw, long term. It counts as in vitro ADME.
A short description of data set [2]: pilot pharmacokinetic study in rats after intravenous administration. In kind it is in vivo, rat. The essentials: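 Male Wistar rats (13–15 weeks, 200–220 g) were fasted overnight with free water access. They received 3 mg kg−1 i.v. in 0.9% saline. Under thiopental (70 mg kg−1), blood was taken by decapitation at 5, 10, 30, 60, 120 and 240 min (n = 5 per time). Serum was stored at −30 °C, then 100 µL was extracted into ethyl acetate with internal standard for LC–MS–MS. Non-compartmental analysis used mean concentrations: t1/2 = 0.693/λz, Cl = dose/AUC0-inf, Vss = D·AUMC/AUC².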

[3] abbreviates: male, Wistar, rat, serum, iv, 3 mg/kg.

On to `CC(C)(C)c1ccc(OCCCN2CCCCC2)cc1` [DL76, 1-[3-(4-tert-butylphenoxy)propyl]piperidine], for which the Ki at human H3 receptor was 22 ± 3 nM. Besides, the “stability in rat serum (all storage and process tests)” value in data set [1] is given as “good stability”. In data set [2] (setting [3]), the clearance is 217 mL/min/kg and the half-life came to 1.41 h. For the same compound, the “serum concentration of DL76 in a representative rat serum sample” value in data set [2] (rat serum after i.v. 3 mg kg^−1, time not stated) came to 67.82 ng/mL.

The clearance is the volume of plasma or blood freed of the substance per unit of time. Broadly, the half-life is the time in which the quantity being followed falls by half.
